Results of several laboratories.
Protocols differ between the studies behind these lines.
Target: Interleukin-1 receptor-associated kinase 1 (IRAK1, Homo sapiens, UniProt P51617)

| Compound | test | conditions | remaining binding |
| --- | --- | --- | --- |
| CCS(=O)(=O)c1cc2cc(C[C@](O)(CC(C)(C)c3ccc(F)cc3C(N)=O)C(F)(F)F)[nH]c2cn1 | cell-free assay, competition with immobilised ligand | 1 µM | 99% |
| O=C(NCCCN1CCOCC1)c1ccc(Nc2nccc(-c3cc4ccccc4s3)n2)cc1 | binding, competition with immobilised ligand | 1 µM | 3.3% |
| COc1cnc(Nc2cccc(S(N)(=O)=O)c2)nc1N1CCN(c2ccccc2)CC1 | binding, competition with immobilised ligand | 1 µM | 68% |
| N[C@H]1CCN(c2nccc(-c3cnn4ncccc34)n2)C1 | binding | 1 µM | 90% |
| CCCOc1ccc([C@H]2[C@H](C(=O)O)[C@@H](c3ccc4c(c3)OCO4)CN2CC(=O)Nc2c(CC)cccc2CC)cc1 | cell-free assay, competition with immobilised ligand | 1 µM | 67% |
| c1cnn2ncc(-c3ccnc(N4CCC45COC5)n3)c2c1 | binding | 1 µM | 76% |
| O=C(c1ccc(Nc2ncc(Cl)c(-c3cc4ccccc4s3)n2)cc1)N1CCC(N2CCCC2)CC1 | binding, competition with immobilised ligand | 1 µM | 0% |
| c1cncc(-c2cccc(Nc3nccc(NC4CCCCC4)n3)c2)c1 | binding, competition with immobilised ligand | 10 µM | 9.9% |
| Cc1c(NC(=O)c2cc(C(N)=O)nc3cc(F)ccc23)c(C(F)(F)F)nn1Cc1ccc(C#N)cc1 | cell-free assay, competition with immobilised ligand | 1 µM | 70% |
| CN(C)c1ncc(F)c(-c2cnn3ncccc23)n1 | binding | 1 µM | 66% |
| Nc1ncc2c(n1)-c1c([nH]c3ccc(C#CC4CC4)cc13)CCCC2 | binding, competition with immobilised ligand | 1 µM | 96% |
| O=C(NCC1CCOCC1)c1n[nH]cc1NC(=O)c1c(F)cccc1F | binding, competition with immobilised ligand | 1 µM | 98% |
| COc1cnc(Nc2cccc(S(N)(=O)=O)c2)nc1N1CCN(c2ccccc2)C(=O)C1 | binding, competition with immobilised ligand | 1 µM | 55% |
| CN(C)c1nccc(-c2cnc3ncccn23)n1 | binding | 1 µM | 65% |
| O=S(=O)(NC1CCC(c2cc(F)ccc2F)(S(=O)(=O)c2ccc(Cl)cc2)CC1)C(F)(F)F (stereo not drawn) | cell-free assay, competition with immobilised ligand | 1 µM | 93% |
| Cc1cnc(Nc2ccc(C(=O)N3CCC(N4CCCC4)CC3)cc2)nc1-c1cc2ccccc2s1 | binding, competition with immobilised ligand | 1 µM | 0% |
| C[C@@]1(Cc2ccc(C#N)cc2)C(=O)N(c2cc(Cl)cc(Cl)c2)c2ncc(C(=O)NC3(c4nc(C5CCC5)no4)CC3)n21 | cell-free assay, competition with immobilised ligand | 1 µM | 100% |
| C[C@H]1CCN(c2nccc(-c3cnn4ncccc34)n2)C1 | binding | 1 µM | 100% |
| CCN1CCN(Cc2ccc(C(=O)Nc3ccc(C)c(Oc4ccc5c(c4)CC(=O)N5)c3)cc2C(F)(F)F)CC1 | binding, competition with immobilised ligand | 1 µM | 100% |
| CN(C)c1nccc(-c2cnn3ncccc23)n1 | binding | 1 µM | 71% |
| COc1ccc2cc(OCC3(C(=O)O)CN(C(=O)c4ccc(F)cc4)C3)ccc2c1 | cell-free assay, competition with immobilised ligand | 1 µM | 100% |
